Molecular target: Protein-arginine deiminase type-4 (Homo sapiens) (UniProt Q9UM07)
Assay: residual PAD4 activity, irreversible binding – biochemical, dialysis, BAEE substrate, colorimetric citrulline readout, mechanism study for PAD4 inhibitor project, late-stage follow-up (AID 651627)
Details: recombinant PAD4, dialysis, at 100 µM, stronger effect = lower value
In short: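 System – recombinant PAD4 enzyme · Input – 0.6 µM PAD4 · Medium – Tris pH 7.6 with Ca2+ and DTT · Also added – BAEE substrate at 10 mM after dialysis · Schedule – 20 h dialysis, 15 min BAEE reaction at 37 °C · Measured by – citrulline colorimetry at 540 nm · Benchmarks – DMSO-treated enzyme without compound as reference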

Chain of Protein-arginine deiminase type-4 (Homo sapiens) (Q9UM07 whole entry, looked up): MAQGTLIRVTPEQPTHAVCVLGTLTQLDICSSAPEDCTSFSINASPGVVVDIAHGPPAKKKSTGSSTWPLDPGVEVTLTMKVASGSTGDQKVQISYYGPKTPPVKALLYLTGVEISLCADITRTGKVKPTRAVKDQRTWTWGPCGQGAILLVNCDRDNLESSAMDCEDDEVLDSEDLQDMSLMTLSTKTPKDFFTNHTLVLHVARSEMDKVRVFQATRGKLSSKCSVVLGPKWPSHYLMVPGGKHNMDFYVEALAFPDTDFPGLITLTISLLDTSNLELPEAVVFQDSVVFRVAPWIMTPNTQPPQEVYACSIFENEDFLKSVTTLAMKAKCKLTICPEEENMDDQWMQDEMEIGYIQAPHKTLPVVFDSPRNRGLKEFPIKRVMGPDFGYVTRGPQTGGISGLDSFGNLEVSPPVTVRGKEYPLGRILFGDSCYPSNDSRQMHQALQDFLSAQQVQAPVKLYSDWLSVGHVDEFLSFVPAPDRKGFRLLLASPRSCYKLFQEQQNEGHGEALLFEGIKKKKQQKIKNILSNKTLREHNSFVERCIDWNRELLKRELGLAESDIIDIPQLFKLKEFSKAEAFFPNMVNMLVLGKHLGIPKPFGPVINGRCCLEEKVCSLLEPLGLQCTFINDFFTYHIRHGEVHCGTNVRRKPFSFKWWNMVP

SMILES | residual activity after dialysis
NC1=CC(=O)c2ccc(-c3ccccn3)nc2C1=O | 12%
NC1=CC(=O)c2cccnc2C1=O | 2%
COC1=C(Br)C(=O)c2ncccc2C1=O | 0%

Further lines, results first:

residual activity after dialysis | SMILES
0% | NC1=CC(=O)c2ccc(-c3cccc(C(=O)O)n3)nc2C1=O
13% | COC(=O)c1cccc(-c2ccc3c(n2)C(=O)C(N)=CC3=O)n1

Source: PubChem BioAssay AID651627 (The Scripps Research Institute Molecular Screening Center, 2012)
